Results from article PMC3672268 (Molecular pharmaceutics, 2013).

Key:
Format in all cases: in vivo, C57BL/6N mice
[1] = Body weight in BLM-induced mouse PF model; details: mice that received BLM, no SCGB3A2 treatment
How it was run: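 C57BL/6N mice (7–8 weeks old, n = 10 per group) received one intratracheal dose of BLM (1.5 units/kg) by intubation, or PBS as control. Body weight was tracked over the 21-day study and expressed relative to the group's average day 0 weight, which was set as 100%.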

Mmp2 mRNA = assay: Quantitative RT-PCR of Mmp2 mRNA in lungs of PF model; details: for increase of Mmp2 mRNA level vs PBS-treated control lungs: qRT-PCR normalised to β-actin, mean ± SD
How it was run: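 Mouse lung Mmp2 mRNA was measured by qRT-PCR (Superscript II RT) with gene-specific Mmp2 and β-actin primers. Cycling was 50 °C for 2 min and 95 °C for 10 min, then 40 cycles of 95 °C for 15 s and 60 °C for 40 s. Values were normalised to β-actin by ΔΔCt, with day-21 PBS lungs set as 1. Samples were taken on days 7/14/21 post-BLM; mean ± SD.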

collagen fibers = assay: Masson's trichrome staining of collagen in lung sections; details: day 21; SCGB3A2 0.25 mg/kg/day i.v. for five days from day 7 after BLM
How it was run: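 Lungs were inflated and fixed in 4% paraformaldehyde, embedded in paraffin, cut into 4-μm whole-lung sections and stained with Masson's trichrome (collagen blue), with H&E alongside. Lungs were collected on day 21.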

MMP-2 [2] = assay: Western blot of active MMP-2 protein in lungs; details: day 21 PF model, SCGB3A2-treated
How it was run: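 Minced lung was lysed in RIPA buffer (Tris, NaCl, SDS, deoxycholate, Triton X-100, EDTA, NaF, orthovanadate) with protease inhibitors. Lysates were reduced, run on 10% SDS-PAGE, transferred to PVDF and blocked in TBS-Tween with 5% milk. Blots were probed with rabbit anti-MMP-2 ([…]) and β-actin, then an HRP secondary, and read by chemiluminescence on film or imager. Lungs were taken on day 21.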

MMP-2 [3] = target: MMP-2 (Mus musculus, UniProt P33434); assay: Fluorescence microscopy of cleaved MMP-P12 in lung sections; details: SCGB3A2-treated lung sections
How it was run: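 Fibrotic mouse lungs were frozen, and 10 μm sections were air-dried, fixed in cold acetone for 20 min, air-dried for 30 min at RT and blocked with 10% BSA for 30 min. Sections were incubated with rabbit anti-MMP2 (10 μg/mL) for 60 min at RT in the dark, then Cy3 donkey anti-rabbit, and mounted in DAPI. Cy5.5 from the cleaved probe was viewed directly by epifluorescence at ×400.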

Sequence of MMP-2 (Mus musculus, UniProt P33434) (P33434 110-662): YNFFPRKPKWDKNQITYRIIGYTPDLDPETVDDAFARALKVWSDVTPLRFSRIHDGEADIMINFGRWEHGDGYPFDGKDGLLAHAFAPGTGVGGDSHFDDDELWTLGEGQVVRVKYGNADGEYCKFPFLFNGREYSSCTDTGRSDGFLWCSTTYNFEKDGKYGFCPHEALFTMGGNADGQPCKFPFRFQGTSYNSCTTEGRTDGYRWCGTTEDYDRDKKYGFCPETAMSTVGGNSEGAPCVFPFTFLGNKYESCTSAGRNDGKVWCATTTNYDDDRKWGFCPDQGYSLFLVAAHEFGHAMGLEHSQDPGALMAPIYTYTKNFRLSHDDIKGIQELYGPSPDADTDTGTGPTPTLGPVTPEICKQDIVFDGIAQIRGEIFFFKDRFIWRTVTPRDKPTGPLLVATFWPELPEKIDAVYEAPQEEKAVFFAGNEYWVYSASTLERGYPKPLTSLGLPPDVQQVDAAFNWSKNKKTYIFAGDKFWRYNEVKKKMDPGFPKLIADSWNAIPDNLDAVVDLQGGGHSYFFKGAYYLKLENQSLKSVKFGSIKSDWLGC

For bleomycin [BLM], the “body weight loss by day 21” value [1] was ~ 20%, the “increase of Mmp2 mRNA level vs PBS-treated control lungs” value (from here on “increase of Mmp2 mRNA level”) (Mmp2 mRNA; day 7 post-BLM administration) was 4.25±0.84 folds and the “increase of Mmp2 mRNA level” value (Mmp2 mRNA; day 14 post-BLM administration) was 6±1.05 folds. The “increase of Mmp2 mRNA level” value (Mmp2 mRNA; day 21 post-BLM administration) was 9±1.87 folds.

B1: SCGB3A2: purified recombinant mouse secretoglobin 3A2 protein, given as treatment for PF (protein, UniProt Q920H1 22-91, looked up)
Secretoglobin family 3A …: LLINRLPVVDKLPVPLDDIIPSFDPLKMLLKTLGISVEHLVTGLKKCVDELGPEASEAVKKLLEALSHLV
With B1 the “Mmp2 mRNA expression vs no treatment group” value (Mmp2 mRNA; day 21 PF model, SCGB3A2-treated, qRT-PCR) was “decreased”, the “collagen expression in lungs vs BLM only-treated group” value (collagen fibers) was “much lower” and the “active MMP-2 protein expression vs no treatment group” value (MMP-2 [2]) was “decreased”. The “MMP-P12 cleavage (green) and MMP-2 (red) signals in lung sections” value (MMP-2 [3]) was “weak”.
